In ChEMBL document CHEMBL1764995, “Design, synthesis, and evaluation of novel 3,6-diaryl-4-aminoalkoxyquinolines as selective agonists of somatostatin receptor subtype 2” (J Med Chem, 2011):

Assays:
[1] = biological target: T1, Somatostatin receptor type 2 (Homo sapiens, UniProt P30874); assay: Agonist activity at human SST2 expressed in CHO cells assessed as inhibition of forskolin-stimulated cAMP release after 40 mins by luminescence assay; assay type: functional, cell-based
[2] = biological target: T1, Somatostatin receptor type 2; assay: Displacement of I125-somatostatin-14 from human SST2 expressed in CHO cells after 3 hrs by scintillation counting; assay type: cell-based
Rattus norvegicus [3] = assay: Antiangiogenic activity against laser-induced choroidal neovascularization rat model assessed as reduction in neovascular lesion area, intraocular administered once every 4 days; assay type: functional, organism-based; conditions: Eye
Outline: (§1)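 Laser-induced choroidal neovascularization in male Brown Norway rats (175-225 g). After lasering and topical 0.5% proparacaine, 5 μL vehicle (5% ethanol in PBS) or compound injected intravitreally 3 mm posterior to iris on days 0, 4 and 8; neovascular lesion area measured.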

[4] = Volume of distribution at steady state in dog at 0.125 mg/kg, iv; assay type: ADME, organism-based, Canis lupus familiaris; parameters: dose 0.125 mg/kg, route intravenous; conditions: in vivo, read-out: Vdss
Outline: (§2)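 Dog PK after 0.125 mg/kg iv; plasma clearance (mL/min/kg), half-life (h) and steady-state volume of distribution (L/kg).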

[5] = Plasma clearance in dog at 0.125 mg/kg, iv; assay type: ADME, organism-based, Canis lupus familiaris; parameters: dose 0.125 mg/kg, route intravenous; outline: as §2
Rattus norvegicus [6] = assay: Antiangiogenic activity against laser-induced choroidal neovascularization rat model assessed as reduction in neovascular lesion area at 5 ug, intraocular administered once every 4 days; assay type: functional; parameters: scale not given: the % may be the effect or the level left; outline: as §1
[7] = Half life in dog at 0.125 mg/kg, iv; assay type: ADME, organism-based, Canis lupus familiaris; parameters: dose 0.125 mg/kg, route intravenous; conditions: in vivo; outline: as §2
[8] = Aqueous solubility of the compound; assay type: physicochemical; conditions: buffer
Rattus norvegicus [9] = assay: Inhibition of secretagogue-induced growth hormone release in Wistar rat assessed as reduction in plasma growth hormone area under the curve at 2 mg/kg, iv treated 50 mins before secretagogue challenge measured after every 5 to 15 mins; assay type: functional; parameters: scale not given: the % may be the effect or the level left
Outline: (§3)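 Female Wistar rats (200-250 g) with jugular and carotid cannulas, pentobarbital-anesthetized (50 mg/kg ip); vehicle or compound given iv via jugular cannula, GH secretagogue (10 μg/kg iv) 50 min later.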

[10] = Volume of distribution at steady state in rat at 2 mg/kg, iv and 5 mg/kg, po; assay type: ADME, organism-based; conditions: in vivo, read-out: Vdss
Rattus norvegicus [11] = assay: Inhibition of secretagogue-induced growth hormone release in iv dosed Wistar rat plasma after 50 mins before secretagogue challenge measured after every 5 to 15 mins; assay type: functional, organism-based; outline: as §3
Rattus norvegicus [12] = assay: Antiangiogenic activity against laser-induced choroidal neovascularization rat model assessed as reduction in neovascular lesion area at 15 ug, intraocular administered once every 4 days; assay type: functional; parameters: scale not given: the % may be the effect or the level left; outline: as §1
[13] = Oral bioavailability in rat at 2 mg/kg, iv and 5 mg/kg, po; assay type: ADME, organism-based; conditions: in vivo
[14] = Plasma clearance in rat at 2 mg/kg, iv and 5 mg/kg, po; assay type: ADME, organism-based
[15] = Half life in rat at 2 mg/kg, iv and 5 mg/kg, po; assay type: ADME, organism-based; conditions: in vivo
Rattus norvegicus [16] = assay: Inhibition of secretagogue-induced growth hormone release in Wistar rat assessed as reduction in plasma growth hormone area under the curve at 0.2 mg/kg, iv treated 50 mins before secretagogue challenge measured after every 5 to 15 mins; assay type: functional; parameters: scale not given: the % may be the effect or the level left; outline: as §3
Homo sapiens [17] = organism: Homo sapiens; assay: Selectivity for human SST2 over human SST1
Outline: (§4)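 Human sst1, sst2, sst3, sst4 or sst5 stably expressed in CHO cells; membrane displacement of 0.1 nM 125I-somatostatin-14 by compound 0-10000 nM, 30 min tracer preincubation then 3 h at room temperature, filtration and scintillation counting; selectivity taken from the binding values across subtypes.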

Homo sapiens [18] = organism: Homo sapiens; assay: Selectivity for human SST2 over human SST5; outline: as §4
[19] = Half life in dog at 2 mg/kg, iv and 10 mg/kg, po; assay type: ADME, organism-based, Canis lupus familiaris; conditions: in vivo
[20] = Volume of distribution at steady state in dog at 2 mg/kg, iv and 10 mg/kg, po; assay type: ADME, organism-based, Canis lupus familiaris; conditions: in vivo, read-out: Vdss
Homo sapiens [21] = organism: Homo sapiens; assay: Selectivity for human SST2 over human SST3; outline: as §4
[22] = Plasma clearance in dog at 2 mg/kg, iv and 10 mg/kg, po; assay type: ADME, organism-based, Canis lupus familiaris
[23] = Half life in rat at 2 mg/kg, iv and 10 mg/kg, po; assay type: ADME, organism-based; conditions: in vivo
[24] = Oral bioavailability in rat at 2 mg/kg, iv and 10 mg/kg, po iv; assay type: ADME, organism-based; conditions: in vivo
[25] = Plasma clearance in rat at 2 mg/kg, iv and 10 mg/kg, po; assay type: ADME, organism-based
[26] = Volume of distribution at steady state in rat at 2 mg/kg, iv and 10 mg/kg, po; assay type: ADME, organism-based; conditions: in vivo, read-out: Vdss
[27] = biological target: T2, Gonadotropin-releasing hormone receptor (Homo sapiens, UniProt P30968); assay: Antagonist activity at GnRH receptor by GnRH; assay type: functional
T2 sequence (P30968 whole entry): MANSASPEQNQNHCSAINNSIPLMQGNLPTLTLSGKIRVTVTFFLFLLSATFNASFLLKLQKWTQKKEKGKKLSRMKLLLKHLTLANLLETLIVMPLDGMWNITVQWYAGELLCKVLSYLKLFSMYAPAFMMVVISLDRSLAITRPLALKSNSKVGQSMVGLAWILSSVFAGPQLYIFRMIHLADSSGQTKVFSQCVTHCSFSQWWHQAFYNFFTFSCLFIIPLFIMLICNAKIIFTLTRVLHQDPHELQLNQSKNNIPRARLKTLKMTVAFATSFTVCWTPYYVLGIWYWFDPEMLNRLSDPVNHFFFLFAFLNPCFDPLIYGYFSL

T1 sequence (P30874 whole entry): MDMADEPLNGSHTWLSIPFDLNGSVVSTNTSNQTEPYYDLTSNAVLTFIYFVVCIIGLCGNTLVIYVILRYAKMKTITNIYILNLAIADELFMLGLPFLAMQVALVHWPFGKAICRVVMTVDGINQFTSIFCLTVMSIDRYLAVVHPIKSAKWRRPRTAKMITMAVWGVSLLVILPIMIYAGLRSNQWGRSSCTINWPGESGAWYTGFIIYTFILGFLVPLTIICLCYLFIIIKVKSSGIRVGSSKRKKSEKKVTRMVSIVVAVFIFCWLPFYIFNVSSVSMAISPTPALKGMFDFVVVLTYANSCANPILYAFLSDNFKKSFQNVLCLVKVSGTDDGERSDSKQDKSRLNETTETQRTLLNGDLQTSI

SMILES | IC50 [1] [nM] | Ki [2] [nM] | other results
Cc1cc(C)cc(-c2cnc3cc(Cl)c(-c4cccnc4)cc3c2OCC[C@H]2CCCCN2)c1 | 8.3 | 0.13 | 
Cc1cc(C)cc(-c2cnc3cc(Cl)c(-c4cccc(C(N)=O)c4)cc3c2OCCCN)c1 | 0.38 | 0.08 | 
Cc1cc(C)cc(-c2cnc3cc(Cl)c(-c4ccc(CO)cc4)cc3c2OCC[C@H]2CCCCN2)c1 | 13 | 0.1 | 
COc1ccc(-c2cc3c(OCC[C@H]4CCCCN4)c(-c4cc(C)cc(C)c4)cnc3cc2Cl)cn1 | 50 | 0.65 | 
Cc1cc(C)cc(-c2cnc3cc(Cl)c(-c4cccc(O)c4)cc3c2OCCCN)c1 | 4.8 | 0.025 | Activity (Rattus norvegicus [3]): Dose-dependent effect; Vd [4]: 5.7 L/kg; clearance [5]: 7.1 mL/min/kg; Activity (Rattus norvegicus [6]): 35%; half-life [7]: 11 h; solubility [8]: Insoluble; Activity (Rattus norvegicus [9]): 91%; Vd [10]: 9.4 L/kg; inhibition (Rattus norvegicus [11]): Dose-dependent effect; Activity (Rattus norvegicus [12]): 53%; bioavailability [13]: 17%; clearance [14]: 52 mL/min/kg; half-life [15]: 2.9 h; Activity (Rattus norvegicus [16]): 38%
Cc1cc(C)cc(-c2cnc3cc(Cl)c(-c4cccc(O)c4)cc3c2OCC[C@H]2CCCCN2)c1 | 1.1 | 0.037 | 
Cc1cc(C)cc(-c2cnc3cc(Cl)c(-c4ccc(=O)[nH]c4)cc3c2OCC[C@H]2CCCCN2)c1 | 0.29 | 0.27 | fold change (FC) (Homo sapiens [17]): > 1000; fold change (FC) (Homo sapiens [18]): > 1000; half-life [19]: 0.55 h; Vd [20]: 0.094 L/kg; fold change (FC) (Homo sapiens [21]): > 1000; clearance [22]: 5 mL/min/kg
Cc1cc(C)cc(-c2cnc3cc(Cl)c(-c4ccc(Cl)nc4)cc3c2OCC[C@H]2CCCCN2)c1 | 11 | 0.13 | 
Cn1cc(-c2cc3c(OCC[C@H]4CCCCN4)c(-c4cccc(CO)c4)cnc3cc2Cl)cn1 | 8.3 | 0.13 | 
Cc1cc(C)cc(-c2cnc3cc(Cl)c(-c4cccc(C(N)=O)c4)cc3c2OCC[C@H]2CCCCN2)c1 | 0.39 | 0.038 | 
Cc1cc(C)cc(-c2cnc3cc(Cl)c(-c4ccc(F)nc4)cc3c2OCC[C@H]2CCCCN2)c1 | 4.7 | 0.12 | 
Cc1cc(C)cc(-c2cnc3cc(Cl)c(-c4cnn(C)c4)cc3c2OCC[C@H]2CCCCN2)c1 |  |  | fold change (FC) (Homo sapiens [17]): > 1000; fold change (FC) (Homo sapiens [18]): > 1000; half-life [23]: 3.7 h; bioavailability [24]: 27%; fold change (FC) (Homo sapiens [21]): > 1000; clearance [25]: 14 mL/min/kg; Vd [26]: 3.1 L/kg
Cc1cc(C)cc(-c2c(OCCC3CCCCN3)c3cc(-c4ccncn4)c(Cl)cc3[nH]c2=O)c1 (configuration not stated) |  | 1400 | IC50 [27]: 3.2 nM
Cc1cc(C)cc(-c2cnc3cc(Cl)c(C(=O)Nc4ccncn4)cc3c2OCC[C@H]2CCCCN2)c1 |  | 20 | IC50 [27]: 2440 nM
Cc1cc(C)cc(-c2cnc3cc(Cl)c(-c4ccc(N)nc4)cc3c2OCC[C@H]2CCCCN2)c1 | 34 | 0.6 | 
Cc1cc(C)cc(-c2cnc3cc(Cl)c(-c4ccncc4)cc3c2OCC[C@H]2CCCCN2)c1 | 20 | 0.11 | 
OCc1cccc(-c2ccc3ncc(-c4cccc(CO)c4)c(OCC[C@H]4CCCCN4)c3c2)c1 | 11 | 0.13 | 
Cc1cc(C)cc(-c2cnc3cc(Cl)c(-c4ccc(O)cc4)cc3c2OCC[C@H]2CCCCN2)c1 | 0.38 | 0.08 | 
Cc1cc(C)cc(-c2c(OCC[C@H]3CCCCN3)c3cc(-c4ccc(F)cc4)c(Cl)cc3[nH]c2=O)c1 |  | 1.5 | 
